This is an account of results in ChEMBL document CHEMBL1177839, “Synthesis and preliminary biological evaluation of novel taspine derivatives as anticancer agents” (Eur J Med Chem, 2010).

Assay [1] concerns HT-29. Put plainly: Antiproliferative activity against human HT-29 cells after 48 hrs by MTT assay. It counts as functional, cell-based. To be noted: HT-29, 48 h. (In general: Formazan colour is commonly taken as a measure of viable cells.)
Assay [2] concerns SMMC-7721. Put plainly: Antiproliferative activity against human SMMC7721 cells after 48 hrs by MTT assay. It counts as functional, cell-based. As to conditions: SMMC-7721, 48 h.
For assay [3], the system named is A-375. The assay is described as follows: Antiproliferative activity against human A375 cells after 48 hrs by MTT assay. It counts as functional, cell-based. As to conditions: A-375, 48 h.
The subject of assay [4] is HeLa. Put plainly: Antiproliferative activity against human HeLa cells after 48 hrs by MTT assay. It counts as functional, cell-based.
Assay [5] deals with Caco-2. The assay is described as follows: Antiproliferative activity against human Caco-2 cells after 48 hrs by MTT assay. It counts as functional, cell-based. To be noted: Caco-2, 48 h. The method in brief: (§1)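 Cells in exponential growth harvested and seeded at 1 ×10⁴ cells/well, incubated 24 h at 37 °C, then exposed to a range of compound concentrations for 48 h. Viability read by MTT; IC₅₀ derived from dose-dependent growth inhibition.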

For assay [6], the system named is HEK293. Put plainly: Antiproliferative activity against human HEK293 cells overexpressing EGFR after 48 hrs by MTT assay. It counts as cell-based. As to conditions: HEK293, 48 h. The procedure, abridged:
as §1

The test system of assay [7] is A549. The assay is described as follows: Antiproliferative activity against human A549 cells after 48 hrs by MTT assay. It counts as functional, cell-based. As to conditions: A549, 48 h. The method in brief:
as §1

The subject of assay [8] is A-431. Put plainly: Antiproliferative activity against human A431 cells abnormally expressing EGFR after 48 hrs by MTT assay. It counts as functional, cell-based. To be noted: A-431, 48 h. The method in brief:
as §1

Assay [9] has as its system PANC-1. Put plainly: Antiproliferative activity against human PANC1 cells after 48 hrs by MTT assay. It counts as functional, cell-based. As to conditions: PANC-1, 48 h.
Assay [10] in a line: Antiproliferative activity against human ECV304 cells after 48 hrs by MTT assay. As to conditions: ECV-304, 48 h. It counts as cell-based. The procedure, abridged: as §1
Assay [11] concerns MCF7. The assay is described as follows: Antiproliferative activity against human MCF7 cells after 48 hrs by MTT assay. It counts as functional, cell-based. To be noted: MCF7, 48 h.

Each structure is given as a SMILES string.

With `CNC(=O)c1ccc(OC)c(OCCN2CCNCC2)c1-c1c(C(=O)NC)ccc(OC)c1OCC(=O)Nc1ccc(F)c(Cl)c1`, the IC50 – broadly, the concentration at which inhibition is half-maximal – in assay [1] is 47.2 µM; in [2], 126 µM.

As for `CNC(=O)c1ccc(OC)c(O)c1-c1c(C(=O)NC)ccc(OC)c1O`, the IC50 in [3] amounted to 106 µM; in assay [4], 97.6 µM; in assay [1], 200 µM; in assay [5] it was 104 µM; in [2] it was 95.7 µM; in [6], 88 µM. Further, the IC50 in assay [7] was 64.7 µM; in assay [8] it was 104 µM; in [9], 217 µM; in assay [10] it was 113 µM.

As for `CNC(=O)c1ccc(OC)c(O)c1-c1c(C(=O)NC)ccc(OC)c1OCC(=O)Nc1ccc(F)c(Cl)c1`, the IC50 in assay [3] is 217 µM; in assay [4], 53.4 µM; in [1], 214 µM; in assay [5], 20.3 µM; in assay [2] it was 109 µM; in assay [7], 73.5 µM. In addition, the IC50 came to 109 µM in assay [11], 191 µM in assay [9] and 72.2 µM in assay [10].

Take `COc1ccc2c(=O)oc3c(OC)cc(CCN(C)C)c4c(=O)oc1c2c34` [TASPINE]: the half-maximal inhibitory concentration (IC50) in [5] was 153 µM; in [6], 16 µM; in assay [7], 4.18 µM; in assay [8], 11.2 µM; in assay [10], 22.3 µM.

With `CNC(=O)c1ccc(OC)c(O)c1-c1c(C(=O)NC)ccc(OC)c1OCCN1CCOCC1`, the IC50 in assay [3] was 174 µM; in [4], 415 µM; in assay [1], 122 µM; in assay [5], 75.9 µM; in assay [2], 78.2 µM; in assay [6], 116 µM. For the same compound, the IC50 in assay [7] came to 259 µM; in assay [11], 83.7 µM; in assay [8], 75.9 µM; in assay [9], 166 µM; in assay [10], 1360 µM.

Consider `COC(=O)c1cc(OC(=O)c2ccc(OC)c(O)c2)c(OC)cc1CCNc1ccc(F)c(Cl)c1`, for which the IC50 worked out at 180 µM in assay [7] and 61 µM in assay [10].

Turning to `CNC(=O)c1ccc(OC)c(OCCN(C)C)c1-c1c(C(=O)NC)ccc(OC)c1OCC(=O)Nc1ccc(F)c(Cl)c1`, the IC50 in assay [3] turned out to be 242 µM; in assay [4], 117 µM; in assay [1], 133 µM; in assay [5] it was 167 µM; in assay [2] it was 124 µM; in assay [7] it was 241 µM. The IC50 was 123 µM in [11], 159 µM in assay [9] and 57.2 µM in [10].

With `COC(=O)c1cc(OC(=O)c2cc(O)c(OC)cc2CCN(C)C)ccc1OC`, the results for the IC50 in assay [5] and in [7] were 3100 µM and 111 µM, respectively.

As for `CNC(=O)c1ccc(OC)c(OCCN2CCOCC2)c1-c1c(C(=O)NC)ccc(OC)c1OCC(=O)Nc1ccc(F)c(Cl)c1`, the IC50 is 25.1 µM in assay [3]; 100 µM in [4]; 44.7 µM in assay [1]; 3310 µM in assay [5]; 194 µM in assay [2]; 194 µM in assay [7]. Also, the IC50 was determined as 60.4 µM in assay [11] and 110 µM in assay [9].

`COC(=O)c1cc(OC(=O)c2ccc(OC)c(O)c2)c(OC)cc1CCN(C)C`: the IC50 was determined as 110 µM in [5] and 453 µM in [7].

Regarding `COC(=O)c1cc(OC(=O)c2ccc(OC)c(O)c2)c(OC)cc1CCN1CCOCC1`, the results for the IC50 in [5], in assay [7] and in assay [10] were 52.5 µM, 158 µM and 2.67 µM, respectively.
